Calls of active or inactive are those of the source. No rule for the calls is given here.
Tests used:
[1] = test system: Salmonella typhimurium; experiment: Antimicrobial activity against Salmonella Typhimurium ATCC 14028 assessed as inhibition of biofilm formation after 24 hrs by spectrophotometry; assay type: functional, organism-based, Salmonella enterica subsp. enterica serovar Typhimurium; conditions: for IC50: Salmonella enterica, ATCC 14028, 24 h
Procedure, shortened: (§1)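 Static peg-lid biofilm prevention assay. Twofold serial dilutions in TSB diluted 1/20, 2–3 repeats per compound. Overnight S. Typhimurium ATCC14028 (LB-grown) or P. aeruginosa PA14 (TSB-grown) cultures were diluted 1:100, giving ~10^6 cells/well, then incubated 24 h at 25 °C without shaking. Pegs were PBS-washed, stained 30 min with 0.1% crystal violet, extracted with 30% acetic acid and read at OD570. IC50 was fitted from the concentration gradient.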

[2] = test system: Pseudomonas aeruginosa; experiment: Antimicrobial activity against Pseudomonas aeruginosa PA14 assessed as inhibition of biofilm formation after 24 hrs by spectrophotometry; assay type: functional, organism-based; conditions: PA14, 24 h; procedure, shortened: as §1
[3] = test system: Pseudomonas aeruginosa; experiment: Antimicrobial activity against Pseudomonas aeruginosa PA14 assessed as inhibition of planktonic cell growth at IC50 after 24 hrs by […]; assay type: functional, organism-based
Procedure, shortened: (§2)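 Planktonic growth was followed by Bioscreen growth curves, not by crystal violet. Overnight cultures were diluted 1:200 in TSB 1/20 and received compound serially diluted in DMSO or EtOH, in triplicate, with solvent controls. Plates were shaken at 25 °C for at least 24 h, reading A600 every 15 min.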

[4] = test system: Salmonella typhimurium; experiment: Antimicrobial activity against Salmonella Typhimurium ATCC 14028 assessed as inhibition of planktonic cell growth at IC50 after 24 hrs by […]; assay type: functional, organism-based; conditions: Salmonella enterica subsp. enterica serovar Typhimurium; procedure, shortened: as §2

| SMILES | IC50 [1] | IC50 [2] | growth inhibition (GI) [3] | growth inhibition (GI) [4] | inhibition (INH) [1] |
| --- | --- | --- | --- | --- | --- |
| CN1c2nccc[n+]2C[C@@]1(O)c1cccc([N+](=O)[O-])c1 | 564 µM | – | – | – | – |
| CCCCCCCN1c2nccc[n+]2C[C@@]1(O)c1ccc(Cl)cc1 | 6.7 µM | 36.9 µM | – | – | – |
| CCCCCCN1c2nccc[n+]2C[C@@]1(O)c1ccc(Cl)cc1 | 13.7 µM | 79.8 µM | – | – | – |
| CCCCCCCCCCN1c2nccc[n+]2C[C@@]1(O)c1ccc([N+](=O)[O-])cc1 | 9.9 µM | 22.3 µM | Active | Active | – |
| CN1c2nccc[n+]2C[C@@]1(O)c1ccc(Cl)cc1 | 225 µM | 170 µM | – | – | – |
| CCCCCCCCNc1ncc(-c2ccc(Br)cc2)[nH]1 | 1.9 µM | > 800 µM | – | – | – |
| CCCCCCCCN1c2nccc[n+]2C[C@@]1(O)c1ccc(SC)cc1 | 13.2 µM | 36.5 µM | – | – | – |
| CCCCCCCCN1c2nccc[n+]2C[C@@]1(O)c1ccc(S(C)(=O)=O)cc1 | 60.3 µM | 99.9 µM | – | – | – |
| CN1c2nccc[n+]2C[C@@]1(O)c1ccc([N+](=O)[O-])cc1 | 698 µM | > 400 µM | – | – | – |
| O=[N+]([O-])c1ccc([C@]2(O)C[n+]3cccnc3N2Cc2ccccc2)cc1 | 174 µM | – | – | – | – |
| O=[N+]([O-])c1ccc([C@]2(O)C[n+]3cccnc3N2C23CC4CC(CC(C4)C2)C3)cc1 | 8.8 µM | 14.4 µM | – | – | – |
| CCCCCCCCN1c2nccc[n+]2C[C@@]1(O)c1ccc(Cl)cc1 | 7 µM | 15.7 µM | Active | Active | – |
| CN1c2nccc[n+]2C[C@@]1(O)c1ccccc1 | > 800 µM | > 400 µM | – | – | – |
| CCCCCCCCN1c2nccc[n+]2C[C@@]1(O)c1ccccc1 | 9.8 µM | 14.4 µM | Active | Active | – |
| CCCCCCCCCCN1c2nccc[n+]2C[C@@]1(O)c1ccc(Cl)c(Cl)c1 | 32.4 µM | – | – | – | – |
| Fc1ccc(-c2cnc(NCc3ccc4c(c3)OCO4)[nH]2)cc1 | 66.6 µM | 456 µM | – | inactive | – |
| COc1cccc(CNc2ncc(-c3ccc(-c4ccc(-c5ccccc5)cc4)cc3)[nH]2)c1 | > 800 µM | > 800 µM | – | – | – |
| CCCCCNc1ncc(-c2ccc(Cl)cc2)[nH]1 | > 400 µM | 6.3 µM | – | – | – |
| O=[N+]([O-])c1ccc([C@]2(O)C[n+]3cccnc3N2C2CC2)cc1 | 125 µM | 20.4 µM | – | – | – |
| CNc1ncc(-c2ccc(F)c(F)c2)[nH]1 | 602 µM | – | – | – | – |
| Clc1ccc(-c2cnc(NC3CCCCC3)[nH]2)cc1 | > 800 µM | 25 µM | – | – | – |
| CC(C)CN1c2nccc[n+]2C[C@@]1(O)c1ccc([N+](=O)[O-])cc1 | 322 µM | 192 µM | – | – | – |
| CCCCCCCCN1c2nccc[n+]2C[C@@]1(O)c1ccc(-c2ccc([N+](=O)[O-])cc2)cc1 | 31 µM | 215 µM | – | – | – |
| CC(C)N1c2nccc[n+]2C[C@@]1(O)c1ccccc1 | 540 µM | > 400 µM | – | – | – |
| CCCCCCCCCCCCCCN1c2nccc[n+]2C[C@@]1(O)c1ccc(Cl)cc1 | > 800 µM | > 800 µM | – | – | – |
| CC(C)Nc1ncc(-c2ccccc2)[nH]1 | > 800 µM | 261 µM | – | – | – |

| SMILES | IC50 [1] | IC50 [2] | growth inhibition (GI) [3] | growth inhibition (GI) [4] | inhibition (INH) [1] |
| --- | --- | --- | --- | --- | --- |
| CCCCCCCCNc1ncc(-c2cccc3ccccc23)[nH]1 | 238 µM | > 800 µM | – | – | 50% |
| CCCCN1c2nccc[n+]2C[C@@]1(O)c1ccc(Br)cc1 | 90.1 µM | – | – | – | – |
| CCCCCCCCNc1ncc(-c2ccc(Cl)cc2)[nH]1 | > 400 µM | 1.6 µM | – | – | – |
| CCCCCCN1c2nccc[n+]2C[C@@]1(O)c1ccccc1 | 102 µM | 406 µM | – | – | – |
| CNc1ncc(-c2ccc(O)cc2)[nH]1 | 160 µM | – | – | – | – |
| O[C@@]1(c2ccccc2)C[n+]2cccnc2N1C1CCC1 | 493 µM | > 400 µM | – | – | – |
| CCCCCCNc1ncc(-c2ccc(F)cc2)[nH]1 | > 400 µM | 12.5 µM | – | – | – |
| O[C@@]1(c2ccccc2)C[n+]2cccnc2N1C1CCCCCC1 | 84.2 µM | 191 µM | inactive | inactive | – |
| CCNc1ncc(-c2ccc([N+](=O)[O-])cc2)[nH]1 | 171 µM | 104 µM | – | – | – |
| CCCCCCCCCCN1c2nccc[n+]2C[C@@]1(O)c1ccc(F)cc1 | 20 µM | – | – | – | – |
| CCCCCCCCCCCCN1c2nccc[n+]2C[C@@]1(O)c1ccc(Cl)cc1 | 122 µM | > 800 µM | – | – | – |
| CCCCCCCN1c2nccc[n+]2C[C@@]1(O)c1ccccc1 | 23.4 µM | 25.5 µM | Active | Active | – |
| CN1c2nccc[n+]2C[C@@]1(O)c1ccc(F)cc1 | 1820 µM | – | – | – | – |
| CCCCCCCCCN1c2nccc[n+]2C[C@@]1(O)c1ccc(Cl)cc1 | 18.3 µM | 20.2 µM | Active | Active | – |
| O[C@@]1(c2ccc3c(c2)OCO3)C[n+]2cccnc2N1Cc1ccc2c(c1)OCO2 | 53.7 µM | – | – | inactive | – |
| CCCCCCCCN1c2nccc[n+]2C[C@@]1(O)c1ccc([N+](=O)[O-])cc1 | 6.6 µM | 12.1 µM | Active | Active | – |
| CCCCCCCCNc1ncc(-c2ccc(Cl)c(Cl)c2)[nH]1 | 118 µM | > 800 µM | – | – | 50% |
| CCCCCCN1c2nccc[n+]2C[C@@]1(O)c1ccc([N+](=O)[O-])cc1 | 54.7 µM | 12.4 µM | Active | Active | – |
| CCCCCCCCCCN1c2nccc[n+]2C[C@@]1(O)c1ccc(OC)cc1 | 18.6 µM | – | – | Active | – |
| CCCCCCCCN1c2nccc[n+]2C[C@@]1(O)c1ccc(-c2ccc(-c3ccccc3)cc2)cc1 | 52.8 µM | 336 µM | – | – | – |
| CCCCCCCCN1c2nccc[n+]2C[C@@]1(O)c1cccc2ccccc12 | 14.7 µM | 15.1 µM | – | – | – |
| O=[N+]([O-])c1ccc([C@]2(O)C[n+]3cccnc3N2C2CCCCCCCCCCC2)cc1 | < 6.3 µM | 5.4 µM | Active | Active | – |
| CCCCN1c2nccc[n+]2C[C@@]1(O)c1ccc(F)cc1 | 163 µM | – | – | – | – |
| COc1ccc(CNc2ncc(-c3ccc([N+](=O)[O-])cc3)[nH]2)cc1 | > 800 µM | > 800 µM | – | – | – |
| O[C@@]1(c2ccc(Cl)cc2)C[n+]2cccnc2N1C1CCC1 | 121 µM | 372 µM | – | – | – |
| CC(C)CN1c2nccc[n+]2C[C@@]1(O)c1ccccc1 | 131 µM | 289 µM | – | – | – |

| SMILES | IC50 [1] | IC50 [2] | growth inhibition (GI) [3] | growth inhibition (GI) [4] | inhibition (INH) [1] |
| --- | --- | --- | --- | --- | --- |
| O[C@@]1(c2ccccc2)C[n+]2cccnc2N1Cc1ccccc1 | 212 µM | – | – | – | – |
| COc1cccc(CNc2ncc(-c3ccc(Cl)c(Cl)c3)[nH]2)c1 | > 800 µM | > 800 µM | – | – | – |
| CCCCCCCCCCN1c2nccc[n+]2C[C@@]1(O)c1ccccc1 | 15 µM | 29.9 µM | Active | Active | – |
| CC(C)(C)N1c2nccc[n+]2C[C@@]1(O)c1ccc([N+](=O)[O-])cc1 | 211 µM | 41.5 µM | – | – | – |
| CCCCN1c2nccc[n+]2C[C@@]1(O)c1ccc(OC)cc1 | 314 µM | – | – | – | – |
| CCCCCCCCN1c2nccc[n+]2C[C@@]1(O)c1ccc(OC)cc1 | 10.5 µM | – | – | – | – |
| CCCCN1c2nccc[n+]2C[C@@]1(O)c1ccc([N+](=O)[O-])cc1 | 293 µM | 145 µM | – | – | – |
| O[C@@]1(c2ccc(Cl)cc2)C[n+]2cccnc2N1C1CCCCCCC1 | 12.6 µM | 22.7 µM | Active | Active | – |
| CCCCNc1ncc(-c2ccc([N+](=O)[O-])cc2)[nH]1 | 702 µM | > 800 µM | – | – | – |
| CCCCCCCCN1c2nccc[n+]2C[C@@]1(O)c1ccc(Cl)c(Cl)c1 | 7.1 µM | – | – | – | – |
| c1ccc2c(-c3cnc(NCc4ccc5c(c4)OCO5)[nH]3)cccc2c1 | – | 10.5 µM | – | – | – |
| CCCCCCCCCCCCCN1c2nccc[n+]2C[C@@]1(O)c1ccc(Cl)cc1 | 316 µM | > 800 µM | – | – | – |
| CCCCCCCCCN1c2nccc[n+]2C[C@@]1(O)c1ccccc1 | 8.3 µM | 26.8 µM | Active | Active | – |
| CCCCCCCCCCN1c2nccc[n+]2C[C@@]1(O)c1ccc(Cl)cc1 | 51.3 µM | 83.3 µM | Active | Active | – |
| CCCCN1c2nccc[n+]2C[C@@]1(O)c1ccccc1 | 410 µM | > 400 µM | – | – | – |
| COc1ccc(CN2c3nccc[n+]3C[C@@]2(O)c2ccc(Br)cc2)cc1 | 110 µM | – | – | – | – |
| CCCCCCCCCNc1ncc(-c2ccc(Cl)cc2)[nH]1 | > 800 µM | – | – | – | – |
| O[C@@]1(c2ccc(Cl)cc2)C[n+]2cccnc2N1C1CC1 | 82.7 µM | 179 µM | – | – | – |
| CCCCCCCCN1c2nccc[n+]2C[C@@]1(O)c1ccc(F)cc1 | 7.6 µM | – | – | – | – |
| CCCCCCCCNc1ncc(-c2ccc(OC)cc2)[nH]1 | 400 µM | > 800 µM | – | – | 50% |
| CC(C)N1c2nccc[n+]2C[C@@]1(O)c1ccc([N+](=O)[O-])cc1 | 466 µM | 192 µM | – | – | – |
| CCCCCN1c2nccc[n+]2C[C@@]1(O)c1ccccc1 | 278 µM | 565 µM | – | – | – |
| CCCCCCCCNc1ncc(-c2ccc(F)cc2)[nH]1 | > 400 µM | 3.1 µM | – | – | – |
| CCN1c2nccc[n+]2C[C@@]1(O)c1ccc([N+](=O)[O-])cc1 | 579 µM | > 800 µM | – | – | – |

Source: ChEMBL document CHEMBL1811868, “Structure-activity relationship of 2-hydroxy-2-aryl-2,3-dihydro-imidazo[1,2-a]pyrimidinium salts and 2N-substituted 4(5)-aryl-2-amino-1H-imidazoles as inhibitors of biofilm formation by Salmonella Typhimurium and Pseudomonas aeruginosa” (Bioorg Med Chem, 2011)
